According to PubChem BioAssay:
Activity calls are given as the source filed them.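 Rule for the calls, unless noted: active = viability loss from added drug above about 55%, and viability with drug at most 40%, in both replicates (limit read from the data, passing the limit was not always enough); inconclusive = both conditions met in only one replicate; inactive = neither replicate meets both conditions.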

Assays:
[1] = reducers of endogenous Her2 protein level, primary screen, SKBR3 breast tumor cells, AlphaScreen, ATP viability (AID 461;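 active = Her2 level under about 52% in both replicate screens, with viability over 70% of control, limit read from the data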;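 for Her2 level: lower value means less Her2 protein in the cells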;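 for viability: percent of carrier control wells set as 100% viability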); settings: 18-24 h, measured here: SKBR3 viability, ATP luminescence, at 10 µM
[2] = molecular target: Receptor tyrosine-protein kinase erbB-2 (Homo sapiens) (UniProt P04626); experiment: as above; settings: 18-24 h, at 10 µM, stronger effect = lower value
[3] = SK-BR-3 cell growth inhibitors, pilot screen, 24 h, human (AID 572;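 active = viability at or below 10% of carrier control in both of two separate runs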;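 note: compound exposure lasted between 18 and 24 h rather than exactly 24 h; 100% = carrier-treated control wells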); settings: SK-BR-3 viability, CellTiter-Glo luminescence, at 10 µM, stronger effect = lower value
[4] = HUVEC growth inhibition – cell-based, human, primary screen (AID 575;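 active = viability at or below 30% in both replicate assays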;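 note: 100% = median of untreated cell wells with 0.1% DMSO on each plate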); settings: HUVEC proliferation, CellTiter-Glo luminescence, 72 h; at 10 µM; stronger effect = lower value
Procedure, shortened: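 Test system: primary human umbilical vein endothelial cells. Quantity: 1250 cells/well. Compound: single 10 µM dose, 0.1% DMSO, from 5x medium stock. Timing: 72 h treatment at 37 °C. Detection: ATP-based CellTiter-Glo luminescent read. Benchmarks: vehicle and MePR control wells. Format: 384-well plates coated with collagen.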

[5] = growth inhibitors of H69AR lung tumor, primary screen, human, duplicate replicates (AID 580;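 active = viability at or under a set limit in both replicates, limit being median viability minus 3 SD, cut at about 48% in these data, passing the limit was not always enough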;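 note: 100% = mean luminescence of untreated wells and 0% = no signal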); settings: H69AR lung tumor cells viability, ATP luminescence, 72 h; at 10 µM; stronger effect = lower value
[6] = reversal of MRP1-mediated doxorubicin resistance, pilot screen, H69AR cells, doxorubicin co-treatment (AID 601); settings: CellTiter-Glo, 72 h, at 10 µM; for differential viability (reversal): stronger effect = higher value
[7] = 384-well plate pilot, post-Golgi transport modulator project, inhibition of yeast transport mutant growth (AID 636; in the data active = inhibition above about 31%); settings: absorbance 615 nm, about 18 h, stronger effect = higher value
[8] = growth suppression of yeast trafficking mutant, preliminary HTS, modulators of trafficking downstream of Golgi apparatus project, 1536-format plate, OD 615 nm (AID 637; in the data active = inhibition above about 30%); settings: yeast transport mutant growth, absorbance 615 nm, 18 h; stronger effect = higher value
[9] = H69AR cells + 2 uM doxorubicin, measured here: viability with 2 uM doxorubicin, stronger effect = lower value
[10] = H69AR cells, compound alone cytotoxicity

Chain of Receptor tyrosine-protein kinase erbB-2 (Homo sapiens) (P04626 whole entry, looked up): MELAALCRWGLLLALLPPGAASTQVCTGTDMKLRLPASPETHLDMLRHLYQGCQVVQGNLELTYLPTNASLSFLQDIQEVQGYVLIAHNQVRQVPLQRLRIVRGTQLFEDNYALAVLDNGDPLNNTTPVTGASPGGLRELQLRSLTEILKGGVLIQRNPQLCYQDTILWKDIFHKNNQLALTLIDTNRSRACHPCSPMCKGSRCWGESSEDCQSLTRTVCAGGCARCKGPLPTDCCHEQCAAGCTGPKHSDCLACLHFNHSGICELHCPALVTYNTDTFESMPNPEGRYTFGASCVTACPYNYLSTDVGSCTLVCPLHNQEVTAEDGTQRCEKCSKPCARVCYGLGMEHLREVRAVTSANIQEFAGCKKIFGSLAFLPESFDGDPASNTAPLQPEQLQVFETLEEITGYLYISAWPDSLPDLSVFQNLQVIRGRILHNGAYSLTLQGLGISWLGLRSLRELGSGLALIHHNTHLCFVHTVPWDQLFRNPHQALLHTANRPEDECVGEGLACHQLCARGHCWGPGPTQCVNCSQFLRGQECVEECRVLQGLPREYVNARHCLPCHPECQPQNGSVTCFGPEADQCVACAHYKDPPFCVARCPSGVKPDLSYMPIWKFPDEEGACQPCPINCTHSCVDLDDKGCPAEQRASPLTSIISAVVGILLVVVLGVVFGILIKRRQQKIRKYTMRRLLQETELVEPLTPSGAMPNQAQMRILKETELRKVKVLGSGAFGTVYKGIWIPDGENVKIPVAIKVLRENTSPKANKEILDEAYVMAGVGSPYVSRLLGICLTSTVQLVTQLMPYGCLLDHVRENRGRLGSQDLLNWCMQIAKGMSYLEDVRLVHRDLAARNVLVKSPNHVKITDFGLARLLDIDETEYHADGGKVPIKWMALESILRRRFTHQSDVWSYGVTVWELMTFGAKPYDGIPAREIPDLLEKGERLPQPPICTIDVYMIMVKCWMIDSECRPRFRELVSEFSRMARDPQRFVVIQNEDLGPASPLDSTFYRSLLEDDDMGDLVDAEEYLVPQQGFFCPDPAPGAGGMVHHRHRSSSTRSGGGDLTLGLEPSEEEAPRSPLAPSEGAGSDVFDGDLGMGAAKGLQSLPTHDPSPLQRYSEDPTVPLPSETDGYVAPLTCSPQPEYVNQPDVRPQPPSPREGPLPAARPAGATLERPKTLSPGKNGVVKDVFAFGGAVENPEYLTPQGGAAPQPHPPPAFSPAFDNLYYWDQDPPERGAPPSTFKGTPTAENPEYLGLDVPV

Compound	viability [1] [%]	Her2 level [2]	viability [3]	viability [4]	viability [5]	differential viability (reversal) ([6]; H69AR cells + 2 uM doxorubicin)	viability [6, 9] [%]	viability [6, 10] [%]	inhibition [7]	inhibition [8]
CCOc1nc(-c2ccccc2)ccc1-c1noc(-c2cccnc2)n1	76.5	90% (inactive)	76.5% (inactive)	124% (inactive)	91.2% (inactive)	4.83% (inactive)	86.4	91.2	-0.26% (inactive)	0.33% (inactive)
CCOC(=O)C(C)Sc1nc2c(cnn2-c2ccc(C)cc2)c(=O)[nH]1 (stereo not given)	83	85.5% (inactive)	83% (inactive)	51.8% (inactive)	14.4% (active)	-58.2% (inactive)	72.6	14.4	-2.53% (inactive)	-11.2% (inactive)
CCOc1nc2ccccc2nc1NS(=O)(=O)c1ccccc1	83	75% (inactive)	83% (inactive)	91.3% (inactive)	88.5% (inactive)	0.49% (inactive)	88	88.5	-2.24% (inactive)	3.82% (inactive)
O=C(COc1nnc2ccccn12)N1CCN(S(=O)(=O)c2ccccc2)CC1	107	86% (inactive)	107% (inactive)	98.8% (inactive)	97.2% (inactive)	13.2% (inactive)	84	97.2	-5.13% (inactive)	-5.09% (inactive)
c1cncc(-c2nnc(SCCSc3nnc(-c4cccnc4)o3)o2)c1	99.5	93% (inactive)	99.5% (inactive)	98.7% (inactive)	91.9% (inactive)	0.085% (inactive)	91.8	91.9	-5.68% (inactive)	-2.17% (inactive)
COc1cc(NC(=O)C2CC(c3cccc(OC)c3OC)=NO2)cc(OC)c1OC (stereo not given)	83	99% (inactive)	83% (inactive)	54.9% (inactive)	27.3% (active)	-41.8% (inactive)	69.1	27.3	6.84% (inactive)	-4.18% (inactive)
Cc1sc2ncnc(OCC(=O)N3CCN(S(=O)(=O)c4ccccc4)CC3)c2c1C	69.5	84.5% (inactive)	69.5% (inactive)	100% (inactive)	92.7% (inactive)	12% (inactive)	80.7	92.7	-1.32% (inactive)	0.95% (inactive)
CCOc1ccc(-c2noc(-c3ccncc3)n2)cc1OCC	99	108% (inactive)	99% (inactive)	119% (inactive)	86.7% (inactive)	-3.94% (inactive)	90.7	86.7	-6.13% (inactive)	-1.61% (inactive)
CC(C)[C@H](NC(=O)OC(C)(C)C)c1nnc(SCC(=O)Nc2ccc(Br)cc2)o1	96.5	108% (inactive)	96.5% (inactive)	87.5% (inactive)	93.9% (inactive)	5.79% (inactive)	88.1	93.9	-1.17% (inactive)	-14% (inactive)
COC(=O)c1ccccc1NC(=O)CC(NCc1ccccc1)C(=O)O (stereo not given)	102	111% (inactive)	102% (inactive)	103% (inactive)	104% (inactive)	0.78% (inactive)	103	104	-2.11% (inactive)	-12.3% (inactive)
COc1ccc2[nH]c(=O)c(CN(C(=O)c3ccncc3)C(C)C)cc2c1	96	108% (inactive)	96% (inactive)	113% (inactive)	98.5% (inactive)	4.29% (inactive)	94.2	98.5	-3.12% (inactive)	4% (inactive)
CCOC(=O)C1CCN(c2c(N3CCCCCC3)c(=O)c2=O)CC1	97	100% (inactive)	97% (inactive)	87.9% (inactive)	98% (inactive)	0.92% (inactive)	97.1	98	-1.67% (inactive)	-0.33% (inactive)
CC(NC(=O)Nc1ccccc1)C(c1cccs1)N1CCOCC1 (stereo not given)	108	107% (inactive)	108% (inactive)	99.5% (inactive)	110% (inactive)	16.3% (inactive)	93.5	110	-0.38% (inactive)	4.83% (inactive)
O=c1c2ccccc2nnn1CSc1nnc2sc3ccccc3n12	95	64% (inactive)	95% (inactive)	92.8% (inactive)	77.5% (inactive)	9.79% (inactive)	67.7	77.5	-9.04% (inactive)	-1.43% (inactive)
CCOc1cc(S(=O)(=O)Nc2ccccn2)ccc1F	114	110% (inactive)	114% (inactive)	108% (inactive)	101% (inactive)	7.25% (inactive)	93.3	101	-4% (inactive)	-5.9% (inactive)
